Bioassay records: PubChem BioAssay, Broad Institute
SIRT5 inh: SIRT5 desuccinylase inhibitors, primary screen, biochemical, fluorescence imaging, single point, set 5. 330,000 tested, 1.1% active. AID 652115, 2013. Purified SirT5, succinyl-peptide AMC, trypsin-coupled fluorescence. NAD-dependent protein deacylase sirtuin-5, mitochondrial (Homo sapiens), Q9NXA8. inhibition, % at 15 µM; in the data active means inhibition above about 15%
Target sequence (Q9NXA8 whole entry, looked up): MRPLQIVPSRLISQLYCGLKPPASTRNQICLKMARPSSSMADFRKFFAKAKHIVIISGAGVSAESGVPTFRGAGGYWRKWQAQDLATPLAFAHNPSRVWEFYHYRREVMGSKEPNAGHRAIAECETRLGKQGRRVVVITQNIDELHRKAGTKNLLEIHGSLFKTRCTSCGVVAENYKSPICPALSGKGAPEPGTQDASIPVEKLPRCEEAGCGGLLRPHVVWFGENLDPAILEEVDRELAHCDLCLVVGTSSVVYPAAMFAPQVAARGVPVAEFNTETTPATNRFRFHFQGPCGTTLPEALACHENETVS
FN deposition inh: inhibitors of fibronectin matrix deposition, primary screen, AH1F cells, Alexa488-fibronectin fluorescence, plate reader; AH1F fibroblasts, overnight; 350,000 tested, 0.086% active; AID 743247, 2014; inhibition, % at 12.6 µM;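 active means mean inhibition across replicates of 30% or more, regardless of how many single replicates reach that level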
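Material – AH1F fibroblast monolayer, labelled fibronectin deposition · Reagent – labelled fibronectin 24 nM · Timing – 1 h adhesion, overnight exposure · Measured by – fluorescence at 485 nm excitation, 525 nm emission · Read-out – inhibition of fibronectin deposition signal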
FGF22 binding: binders of human FGF22 protein, primary screen, FGF22 synaptogenesis inhibitor project, biophysical, thermal shift, single point; 340,000 tested, 1.5% active; AID 651658, 2012; activity (Tm shift, normalised), % at 9.99 µM; recombinant FGF22 thermal shift, SYPRO orange fluorescence; percent of sucrose octasulfate shift, DMSO zero; Fibroblast growth factor 22 (Homo sapiens), Q9HCT0;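 active means mean Tm shift, scaled 0 neutral to 100 positive control, at about 1.3% or above, every replicate too, limit read from the data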
Target sequence (Q9HCT0 whole entry, looked up): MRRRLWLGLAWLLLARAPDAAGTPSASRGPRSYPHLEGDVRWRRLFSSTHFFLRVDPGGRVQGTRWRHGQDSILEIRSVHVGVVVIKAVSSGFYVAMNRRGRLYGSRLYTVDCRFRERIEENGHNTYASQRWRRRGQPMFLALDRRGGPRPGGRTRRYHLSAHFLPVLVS
rRNA inh HTS: reduced GFP signal of wild-type E. coli, primary screen, bacterial rRNA inhibitor project, GFP/RFP fluorescence, OD600, single point. E. coli WT GFP vs humanized-ribosome RFP mutants, 24 h; active compounds read low; DMSO median 0, no signal -100. GFP signal change (wild-type ribosome), % (no concentration beside the values). 350,000 tested, 1.6% active. AID 720706, 2013;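 active means significant combined selectivity score with lowered wild-type GFP, culture density cut under 30%, mutant RFP and density less affected; inactive means any of these conditions unmet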
E-sel inducer: E-selectin induction in HUVECs, primary screen, imaging, HUVEC, immunofluorescence imaging, single point; normalized: neutral wells 0, TNF-alpha wells 100; AID 686992, 2013; 260,000 tested, 0.37% active; P16581; activation, % at 7.58 µM;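 active means mean E-selectin-positive cell signal at least 10% of the positive control, reached in at least 60% of replicates, without over 20% cell loss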
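System: HUVEC / Compound: single concentration / Signal: immunofluorescence imaging / Read-out: percent E-selectin-positive cells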
Statin myotox sup: suppressors of statin myotoxicity in C2C12 myotubes, primary screen, cell-based, single point, plate reader | rescue of ATP level, % at 7.49 µM | 330,000 tested, 0.78% active | C2C12 myotubes + simvastatin, ATP luminescence, 48 h; scaled: DMSO 0, geranylgeraniol control 100;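 active means mean ATP rescue above about 67%, or every replicate alone reaching that limit, limit read from the data, passing the limit was not always enough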;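 further: myotubes were challenged with 10 µM simvastatin during compound exposure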
Hits are given with their value; - = inactive; . = no result shown; ! = a repeat was not active. The list is not random: actives were taken first. Their share in the collection is about 4%.

SMILES	SIRT5 inh	FN deposition inh	FGF22 binding	rRNA inh HTS	E-sel inducer	Statin myotox sup
COc1cccc(S(=O)(=O)N[C@H]2C=C[C@H](CC(=O)NCc3ccc(F)cc3)O[C@@H]2CO)c1	-	-	-	-	-	-
COc1ccc(S(=O)(=O)Nc2cccc3c2O[C@H](CN(C)S(=O)(=O)c2c(C)noc2C)[C@@H](C)CN([C@@H](C)CO)C3=O)cc1	-	.	-	-	-	.
COc1ccc(CCNC(=O)[C@H](CCSC)NC(=O)N2CCn3c2nc2ccccc23)cc1OC	-	-	-	-	.	-
c1cncc(-c2nc(NCc3ccco3)c3ccccc3n2)c1	.	.	.	.	.	94
COc1ccc(/C=N\NC(=O)c2ccccc2[N+](=O)[O-])cc1COc1c(F)c(F)c(F)c(F)c1F	-	-	4.1	-	-	.
COc1ccc(-n2cc(-c3ccccc3)c3c(NCCCN4CCOCC4)ncnc32)cc1	-	-	-	-	-	.
O=C(CN1C(=O)CC(c2ccccc2)Sc2ccccc21)NCC1CCCO1 (stereo not given)	-	-	43	-	-	-
COc1cc(OC)cc(C(=O)N2c3ccc(F)cc3CCC2C)c1 (stereo not given)	.	-	.	.	.	90.1
COc1ccc(N2CCN(C(=O)c3[nH]c(C(F)(F)F)nc3-c3ccccc3)CC2)cc1	-	-	-	-26	-	-
COc1ccc(S(=O)(=O)N(C)C[C@@H]2Oc3ccc(NC(=O)c4ccncc4)cc3C(=O)N([C@H](C)CO)C[C@H]2C)cc1	-	.	-	-	28.4	-
O=C(Nc1ccccc1C(=O)O)/C(=C/c1ccc(Cl)cc1Cl)NC(=O)c1ccco1	-	-	-	-32.0	-	-
Cc1noc(C)c1NC(=O)N(C)C[C@H]1Oc2ccc(NS(=O)(=O)c3cccs3)cc2C(=O)N([C@H](C)CO)C[C@@H]1C	-	-	-	-	255!	-
O=C(CNc1ccccc1)N/N=C/c1ccc2c(c1)OCO2	-	-	-	-	31	-
CC1=NN(C(=O)c2cccc(Cn3nc(C)c([N+](=O)[O-])c3C)c2)C(O)(C(F)(F)F)C1 (stereo not given)	-	.	-	-	.	-
C[C@@H]1CN([C@@H](C)CO)C(=O)Cc2cc(NC(=O)Nc3ccc(F)cc3)ccc2O[C@@H]1CN(C)C(=O)Nc1ccc(F)cc1	-	.	-	-	-	-
O=C(N[C@@H]1CC[C@H](CCn2cc(-c3ccccn3)nn2)O[C@@H]1CO)c1cccnc1	-	.	-	-	-	-
COc1ccccc1CC(Cc1nc2ccccc2[nH]1)c1nc2ccccc2[nH]1 (stereo not given)	-	-	-	-	176.0	.
O=C(/C=C/c1cccc([N+](=O)[O-])c1)NCCSCc1c(Cl)cccc1Cl	-	-	-	-	.	-
C[n+]1ccc(/C=C/c2c[nH]c3ccc(F)cc23)cc1	25.8	-	-	-	-	-
O=C(C1CC1)N1CCc2cc(S(=O)(=O)N3CCN(c4ccccc4)CC3)ccc21	-	-	-	-	-	-
C[C@H]1CN([C@@H](C)CO)C(=O)c2cccc(NC(=O)CCCCCC(=O)Nc3ccccc3N)c2O[C@@H]1CN(C)Cc1ccc(Oc2ccccc2)cc1	24.5	.	-	-	-	.
COc1cccc(NC(=O)CN2CCN(S(=O)(=O)c3ccc(C(C)C)cc3)CC2)c1	.	.	.	.	.	-
C[C@H](CO)N1C[C@H](C)[C@@H](CN(C)C(=O)Nc2ccc(C(F)(F)F)cc2)Oc2ncc(C3=CCCC3)cc2C1=O	-	-	-	-	-	-
O=C(NC(=S)Nc1cc(S(=O)(=O)N2CCOCC2)ccc1O)c1ccco1	-	-	5.5	-	-	-
CO[C@@H]1CN(C)C(=O)c2ccc(NC(C)=O)cc2OC[C@H](C)N(C(=O)Cc2ccccn2)C[C@H]1C	16.1	-	-	-	-	-
SMILES	SIRT5 inh	FN deposition inh	FGF22 binding	rRNA inh HTS	E-sel inducer	Statin myotox sup
c1ccc(-c2cc(-c3nnc4n3N=C(c3ccc5ccccc5c3)CS4)[nH]n2)cc1	.	.	.	.	.	80.3
O=C(Nc1ccccc1F)N1CC2(C1)[C@H](c1ccccc1)[C@H](CO)N2C(=O)CC1CC1	-	.	-	-	-	.
COc1ccc(C(=O)NC(=S)NNC(=O)c2ccccc2O)cc1	-	-	-	-	-	-
NNC(=O)c1nc[nH]c1C(=O)Nc1ccccn1	-	-	42.9	-	.	.
O=C(Cc1ccc(Cl)cc1)Nc1ccncc1	-	-	-	-	-	-
O=C1N[C@@H](c2ccccc2)COCc2cn(nn2)CC[C@@H]1Cc1ccccc1	-	-	-	-	-	.
O=c1c(O)c(-c2ccccc2)oc2cc(O)cc(O)c12	.	.	-	.	.	-
CCC(=O)N1CC[C@@H]2[C@H]1c1cc(-c3ccccc3F)ccc1N(C)[C@@H]2CO	-	-	-	-	-	-
CC(=O)c1ccccc1NC(=O)COC(=O)c1ccccc1NC(=O)c1ccccc1	-	-	16.5	-	-	.
Cc1ccc(NC2=C/C(=N/S(=O)(=O)c3cccs3)c3ccccc3C2=O)cc1C	-	-	-	-	.	.
O=C(NCCc1ccc(O)c(Br)c1)c1ccc(Br)o1	-	-	1.7	-	-	.
O=C(O)COc1ccc(/C=N/NC(=O)c2ccc(-c3csc(Nc4ccc(Cl)cc4)n3)cc2)cc1	28	-	-	-	-	-
CC(C)(CNCc1ccccc1)NS(=O)(=O)c1ccccc1	-	-	-	-	-	-
COc1ccccc1-c1ccc(C2[C@@H]3CN(S(=O)(=O)c4ccccc4)C[C@H]2N3)cc1 (stereo not given in full)	-	-	.	-	-	.
COc1cc(CC2C(=O)Nc3ccccc32)cc(C)c1O (stereo not given)	-	-	-	-	52	-
Cc1noc(C)c1NC(=O)N(C)C[C@H]1OCCCC[C@@H](C)Oc2ccc(NS(=O)(=O)c3ccc(F)cc3)cc2C(=O)N([C@@H](C)CO)C[C@@H]1C	-	-	-	-	-	-
COc1ccc(S(=O)(=O)Nc2ccc3c(c2)C(=O)N([C@@H](C)CO)C[C@@H](C)[C@@H](CN(C)C(=O)Nc2ccc(F)cc2)OCCCC[C@@H](C)O3)cc1	17.8	.	-	-	-	-
CCOc1ccc(NC(=O)CNC(=O)c2ccc(OC)cc2)cc1	.	-	-	-	73.1	.
C=C1C(=O)C23C(O)C1CCC2C12COC3(O)C(O)C1C(C)(C)CCC2O (stereo not given)	.	.	-	.	.	110.3
